Active and inactive are the calls of the source. The rule behind the calls is not given here.
Key:
Format in all cases: functional, organism-based
Leishmania major [1] = experiment: Antileishmanial activity against promastigotes of Leishmania major […] by MTT assay
Method in brief: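 Promastigotes of L. major vaccine strain MRHO/IR/75/ER were used. Two or more independent experiments were run in triplicate. IC50 was obtained by linear regression and reported as the mean. Meglumine antimonate served as the standard drug.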

Leishmania major [2] = experiment: Antiamastigote activity against Leishmania major MHOM/1L/80/ER amastigotes infected in mouse primary peritoneal macrophages assessed as decrease in number of intracellular amastigotes per macrophage after 24 hrs using Giemsa staining
Method in brief: (§1)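 Mouse peritoneal macrophages on glass coverslips at 1 × 10^6/well were infected for 2 h with stationary-phase promastigotes in RPMI (2 × 10^6/well, 3 parasites per macrophage). Extracellular parasites were washed off, then compound-containing medium was added for 24 h. Cells were methanol-fixed and Giemsa-stained, with 100 cells counted per well. Two experiment sets were run.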

Leishmania major [3] = experiment: Antiamastigote activity against Leishmania major MHOM/1L/80/ER amastigotes infected in mouse primary peritoneal macrophages assessed as infectivity index after 24 hrs using Giemsa staining
Method in brief: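 Macrophage infection and treatment were as for the amastigote counts: 1 × 10^6 peritoneal macrophages/well, infected 2 h at 3 promastigotes per cell, washed, then drug exposure for 24 h. Giemsa staining after methanol fixation, 100 cells examined per well. Infectivity index = % macrophages with at least one intracellular parasite × mean parasites per infected macrophage. Two experiment sets.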

Leishmania major [4] = experiment: Antiamastigote activity against Leishmania major MHOM/1L/80/ER amastigotes infected in mouse primary peritoneal macrophages assessed as percentage of macrophage infectivity after 24 hrs using Giemsa staining; method in brief: as §1

Compound	IC50 (Leishmania major [1]; Leishmania major) [µM]	Activity (Leishmania major [2])	Activity (Leishmania major [3])	Activity (Leishmania major [4])	IC50 (Leishmania major [1]) [µM]
O=[N+]([O-])c1ccc(-c2nnc(NCc3cn(Cc4ccc(Cl)c(Cl)c4)nn3)s2)o1	132				
O=[N+]([O-])c1ccc(-c2nnc(NCc3cn(Cc4cccc(Cl)c4Cl)nn3)s2)o1	104				
O=[N+]([O-])c1ccc(-c2nnc(NCc3cn(Cc4ccc(Cl)cc4Cl)nn3)s2)o1	19.9	Active	Active	Active	
O=[N+]([O-])c1ccc(-c2nnc(NCc3cn(Cc4ccccc4F)nn3)s2)o1	19	Active	Active	Active	
O=[N+]([O-])c1ccc(Cn2cc(CNc3nnc(-c4ccc([N+](=O)[O-])o4)s3)nn2)cc1	32.7				
O=[N+]([O-])c1ccc(-c2nnc(NCc3cn(Cc4ccc(F)cc4)nn3)s2)o1	21.4	Active	Active	Active	
MEGLUMINE ANTIMONATE					68300
Cc1ccccc1Cn1cc(CNc2nnc(-c3ccc([N+](=O)[O-])o3)s2)nn1	25.2				
Cc1cccc(Cn2cc(CNc3nnc(-c4ccc([N+](=O)[O-])o4)s3)nn2)c1	21.9	Active	Active	Active	
O=[N+]([O-])c1ccc(-c2nnc(NCc3cn(Cc4ccc(Cl)cc4)nn3)s2)o1	88.8				
O=[N+]([O-])c1ccc(-c2nnc(NCc3cn(Cc4c(F)cccc4Cl)nn3)s2)o1	17.4	Active	Active	Active	
O=[N+]([O-])c1ccc(-c2nnc(NCc3cn(Cc4cccc(Cl)c4)nn3)s2)o1	108				
O=[N+]([O-])c1ccc(-c2nnc(NCc3cn(Cc4ccccc4Cl)nn3)s2)o1	18.9	Active	Active	Active	
Cc1ccc(Cn2cc(CNc3nnc(-c4ccc([N+](=O)[O-])o4)s3)nn2)cc1	12.2	Active	Active	Active	
O=[N+]([O-])c1ccc(-c2nnc(NCc3cn(Cc4ccccc4)nn3)s2)o1	19.6	Active	Active	Active	
